{"data": "Published values pooled from the literature", "read-out": "cell growth or viability", "note": "Compare with care: the assays were run in different laboratories."}
{"SMILES": "COc1cc(C(=O)c2nc(-c3cccc4[nH]ccc34)c(C)[nH]2)cc(OC)c1OC", "cell line": "PC-3", "method": "MTS", "time": "72 h", "IC50": "0.0192 µM"}
{"SMILES": "COc1ccccc1/C=N/N=C1\\C(=O)Nc2ccccc21", "cell line": "HUVEC", "method": "MTT", "time": "48 h", "IC50": "112 µg/mL"}
{"SMILES": "Cc1c(C)c2c(c(C)c1O)CCC(C)(COc1ccc(CC3SC(=O)NC3=O)cc1)O2 (stereo not shown)", "cell line": "NIH3T3", "time": "96 h", "IC50": "37.1 µM"}
{"SMILES": "NNc1nc2ccc(Br)cc2c(=O)n1-c1ccc(Cl)cc1", "cell line": "NIH3T3", "method": "MTT", "time": "48 h", "IC50": "19.7 µM"}
{"SMILES": "COc1cc(C(=O)c2nc(-c3ccnc4[nH]ccc34)c[nH]2)cc(OC)c1OC", "cell line": "PC-3", "method": "MTS", "time": "72 h", "IC50": "0.0301 µM"}
{"SMILES": "CN(C)C(=O)Nc1nc2c(Cl)cc(Cl)cc2c(=O)n1-c1ccccc1", "cell line": "NIH3T3", "method": "MTT", "time": "48 h", "IC50": "38.2 µM"}
{"SMILES": "CCCCn1cnc2ccc(-c3ccc(NC(=O)Nc4ccc(F)cc4)nc3)cc2c1=O", "cell line": "A549", "method": "CCK-8", "time": "72 h", "IC50": "0.79 µM"}
{"SMILES": "Nc1cc2cccnc2c2ncccc12", "cell line": "HFF-1", "method": "MTT", "time": "48 h", "notes": "dark", "IC50": "13 µM"}
{"SMILES": "CCCCC(=O)Nc1ccc(-c2ccc3ncn(CCC)c(=O)c3c2)c(C)n1", "cell line": "A549", "method": "CCK-8", "time": "72 h", "IC50": "> 10 µM"}
{"SMILES": "CS(=O)(=O)CCNCc1ccc(-c2ccc3ncnc(Nc4ccc(OCc5cccc(F)c5)c(Cl)c4)c3c2)o1", "cell line": "NCI-H2170", "method": "ATP luminescence", "IC50": "0.122 µM"}
{"SMILES": "CC(=O)Nc1ccc(O)cc1", "cell line": "NIH3T3", "time": "96 h", "IC50": "65.4 µM"}
{"SMILES": "CCCCn1cnc2ccc(-c3ccc(NC(=O)Nc4ccccc4)nc3)cc2c1=O", "cell line": "A549", "method": "CCK-8", "time": "72 h", "IC50": "1.24 µM"}
{"SMILES": "O=C1Nc2ccccc2/C1=N/N=C/c1cccc([N+](=O)[O-])c1", "cell line": "HUVEC", "method": "MTT", "time": "48 h", "IC50": "119 µg/mL"}
{"SMILES": "NNc1nc2ccc(Br)cc2c(=O)n1-c1ccc(F)cc1", "cell line": "NIH3T3", "method": "MTT", "time": "48 h", "IC50": "> 200 µM"}
{"SMILES": "CCCCn1cnc2ccc(-c3ccc(NC(=O)NCCc4ccccc4)nc3)cc2c1=O", "cell line": "A549", "method": "CCK-8", "time": "72 h", "IC50": "> 10 µM"}
{"SMILES": "Cc1cc(Nc2ncnc3ccc(NC4=NC(C)(C)CO4)cc23)ccc1Oc1ccn2ncnc2c1", "cell line": "NCI-H2170", "method": "ATP luminescence", "IC50": "0.088 µM"}
{"SMILES": "NNc1nc2c(Cl)cc(Cl)cc2c(=O)n1-c1ccc(Cl)cc1", "cell line": "NIH3T3", "method": "MTT", "time": "48 h", "IC50": "48.6 µM"}
{"SMILES": "C=CCn1c(=O)c2cnc(Nc3ccc(N4CCN(C)CC4)cc3)nc2n1-c1ccc2c(n1)[C@@](O)(CC)CC2", "cell line": "NCI-H1048", "method": "ATP luminescence", "time": "72 h", "IC50": "0.31 µM"}
{"SMILES": "O=C(Nc1ccc(-c2ccc3ncn(Cc4ccc5c(c4)OCO5)c(=O)c3c2)cn1)c1ccccc1", "cell line": "A549", "method": "CCK-8", "time": "72 h", "IC50": "> 10 µM"}
